# Test results taken from ChEMBL document CHEMBL1124918, “Synthesis and evaluation of alpha-[[(2-haloethyl)amino]methyl]-2- nitro-1H-imidazole-1-ethanols as prodrugs of alpha-[(1-aziridinyl)methyl]-2- nitro-1H-imidazole-1-ethanol (RSU-1069) and its analogues which are radiosensitizers and bioreductively activated cytotoxins” (J Med Chem, 1990).
# Experiments:
# [1] = test system: Mus musculus; experiment: Maximum tolerated dose was determined for compound administered intraperitoneally in C3H/He mice; format: functional
# Summary of the method: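 Female C3H/He mice, 8–12 weeks old, bearing KHT sarcoma. Given ip within 10 min, 0.5 mL/25 g (1 mL/25 g if solubility-limited). Escalating single doses to groups of 2–3 mice; MTD is the highest dose without severe or persistent clinical signs or death within 24 h.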
# [2] = Half-life at pH of 5.5-6.0 at 4 degree Centigrade; conditions: pH 5.5-6.0
# [3] = Half-life at pH of 7.0 at 4 degree Centigrade; format: ADME; conditions: pH 7
# Summary of the method: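 Agent (0.2–0.5 mM) incubated in PBS at pH 7.0 and 4 °C, with pH adjusted right after the solution was made. Aliquots taken at set times were analysed by isocratic HPLC on a CN column, with UV detection at 313 nm. Mobile phase was 10–25% methanol in 10 mM KH2PO4, pH 3.0, at 2 mL min⁻¹. Half-life came from loss of parent compound.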
# [4] = test system: V79; experiment: Concentration which reduced survival to 1% following incubation 3 hours with V79 mammalian cells under aerobic (Cair) conditions; format: functional, cell-based; conditions: Cricetulus griseus
# Summary of the method: (§1)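 Chinese hamster V79-379A cells, 1.5 × 10⁶ per glass bottle, grown to confluency over 48 h. Exposed for 3 h at 37 °C to a range of agent concentrations in growth medium (pH 7.4), under aerobic or hypoxic conditions. Cells then trypsinized, diluted and plated for colony formation. The ratio is aerobic over hypoxic concentration.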
# [5] = test system: V79; experiment: Concentration which reduced survival to 1% following incubation 3 hours with V79 mammalian cells under hypoxic (Cnitrogen) conditions; format: functional, cell-based; conditions: Cricetulus griseus; summary of the method: as §1
# [6] = Ratio of concentration which reduced V79 cell survival to 1% under aerobic conditions to that of hypoxic conditions; format: functional; summary of the method: as §1
# [7] = Half-life at pH of 5.5-6.0 at 23 degree Centigrade; format: ADME; conditions: pH 5.5
# Summary of the method: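 Agent (0.2–0.5 mM) incubated in PBS, with or without NaHCO₃ (24–107 mM), pH adjusted right after preparation, at 23 °C. Aliquots taken over time and checked for loss by isocratic HPLC on a CN column, UV at 313 nm. Mobile phase was 10–25% methanol in 10 mM KH₂PO₄, pH 3.0.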
# [8] = test system: Mus musculus; experiment: Maximum tolerated dose was determined for compound administered intraperitoneally as a suspension in arachis oil in C3H/He mice; format: functional
SMILES,MTD [1],Concentration [4],Concentration [5],Ratio [6],other results
CC(C)(CCl)NCC(O)Cn1ccnc1[N+](=O)[O-].Cl (centres undefined),0.8 mM/kg,–,–,–,half-life [2]: 76 min
Br.C[C@@H](Br)[C@@H](C)NCC(O)Cn1ccnc1[N+](=O)[O-] (some centres undefined),1 mM/kg,–,–,–,half-life [3]: 30 min
O=[N+]([O-])c1nccn1CC(O)CN1CC1 (centres undefined),0.4 mM/kg,0.3 mM,0.003 mM,100,–
C[C@@H]1[C@H](C)N1CC(O)Cn1ccnc1[N+](=O)[O-] (some centres undefined),3 mM/kg,–,–,–,–
Br.O=[N+]([O-])c1nccn1CC(O)CNCCBr (centres undefined),1 mM/kg,2.3 mM,0.09 mM,25.5,half-life [7]: 30 min
Cl.F.O=[N+]([O-])c1nccn1CC(O)CNCCF (centres undefined),–,35 mM,2.5 mM,14,–
Br.CC(C)(CBr)NCC(O)Cn1ccnc1[N+](=O)[O-] (centres undefined),1 mM/kg,–,–,–,half-life [2]: < 5 min
CC1(C)N(CC(O)Cn2ccnc2[N+](=O)[O-])C1(C)C (centres undefined),–,–,–,–,MTD [8]: 1.5 mM/kg
I.O=[N+]([O-])c1nccn1CC(O)CNCCI (centres undefined),–,2.4 mM,0.08 mM,30,–
Cl.O=[N+]([O-])c1nccn1CC(O)CNCCCl (centres undefined),1.5 mM/kg,5 mM,0.35 mM,14.3,half-life [7]: > 300 min; half-life [3]: ~280 min
CCNCC(O)Cn1ccnc1[N+](=O)[O-] (centres undefined),3.9 mM/kg,–,–,–,–
Br.CC(C)(Br)C(C)(C)NCC(O)Cn1ccnc1[N+](=O)[O-] (centres undefined),0.7 mM/kg,–,–,–,half-life [2]: < 2 min
C[C@@H](Cl)[C@@H](C)NCC(O)Cn1ccnc1[N+](=O)[O-].Cl (some centres undefined),3 mM/kg,–,–,–,half-life [7]: 120 min
O=[N+]([O-])c1nccn1CC(O)CNCCO (centres undefined),–,70 mM,3.5 mM,20,–
CC(C)(Cl)C(C)(C)NCC(O)Cn1ccnc1[N+](=O)[O-].Cl (centres undefined),1.3 mM/kg,–,–,–,half-life [2]: < 2 min
